Results collected from several papers.
Compare with care: the assays were run in different laboratories.
Target: G protein-coupled receptor kinase 5 (GRK5, Homo sapiens, UniProt P34947)

Compound	observed	mode	method	concentration	quantity	value
N#CCCc1ccc2c(c1)-c1[nH]c3ccc([N+](=O)[O-])cc3c1CC(=O)N2	cell-free assay	–	–	0.5 µM	remaining signal	103%
CC(C)(C)c1nc(-c2cccc(NS(=O)(=O)c3c(F)cccc3F)c2F)c(-c2ccnc(N)n2)s1	enzyme activity	inhibitor	radiometric	1 µM	remaining activity	85%
CCCOc1ccc(OC)c(F)c1C(=O)c1ccc(C(=O)N[C@@H]2CNC[C@H]2NC(=O)c2ccc3[nH]ncc3c2)cc1	enzyme activity	inhibitor	–	10 µM	remaining activity	114%
O=C(Nc1cnn(-c2csc(C(=O)NC3COC3)c2)c1)Nc1ccccc1Cl	enzyme activity	inhibitor	–	5 µM	remaining activity	98%
CC(C)(C)c1nc2c(s1)c1nc(N)ncc1c1ccc(NS(=O)(=O)c3c(F)cccc3F)c(F)c12	enzyme activity	inhibitor	radiometric	1 µM	remaining activity	84%
O=C1NC(=O)c2cc(Nc3ccc(F)cc3)c(Nc3ccc(F)cc3)cc21	cell-free assay	–	–	0.5 µM	remaining signal	101%
COc1cc2ncnc(Nc3ccc(Oc4ccccc4)c(C)c3C)c2cc1OC	enzyme activity	inhibitor	–	1 µM	inhibition	0%
Cc1cnc(NC2CCOCC2)nc1-n1cnc(C(=O)NC(CN)c2cc(F)cc(Cl)c2)c1 (centres unmarked)	enzyme activity	inhibitor	radiometric	1 µM	remaining activity	96%
COc1cc2ncnc(Nc3ccc(Oc4ccccc4)cc3C)c2cc1OC	enzyme activity	inhibitor	–	1 µM	inhibition	-2%
Cc1ccc(C(=O)NCc2ccsc2)cc1C#Cc1cn(C(C)C)c2ncnc(N)c12	enzyme activity	inhibitor	–	1 µM	activity vs control	111%
Cc1ccc(NC(=O)c2ccc(C)c(C(F)(F)F)c2)cc1C#Cc1nn(C2CCC(O)CC2)c2ncnc(N)c12 (centres unmarked)	cell-free assay	–	–	10 µM	remaining signal	99%
CCCS(=O)(=O)Nc1ccc(F)c(C(=O)c2c[nH]c3ncc(-c4ccc(Cl)cc4)cc23)c1F	enzyme activity	inhibitor	–	1 µM	inhibition	< 10%
CCN(CC)c1ccc(C2=NNC(=O)CC2C)cc1[N+](=O)[O-] (centres unmarked)	enzyme activity	inhibitor	–	10 µM	remaining activity	103%
CC(C)(O)[C@H]1CC[C@H](Nc2ccc3ncc(-c4cccc(C(F)(F)F)c4)n3n2)CC1	enzyme activity	inhibitor	–	1 µM	remaining activity	95.1%
Cc1ccc(Nc2nccc(N(C)c3ccc4c(C)n(C)nc4c3)n2)cc1S(N)(=O)=O	enzyme activity	inhibitor	–	10 µM	inhibition	-10%
COc1cc(Cl)c(C(=O)N[C@@H](CN[C@H]2CC[C@@H](N)CC2)Cc2ccc(C#N)cc2)cc1-c1ccc(CN[C@H](C)c2ccc(C)cc2)o1	enzyme activity	inhibitor	–	1 µM	remaining activity	99%
Cc1cc(NC(=O)c2cccc3cc(-c4cccc5[nH]nc(N)c45)ccc23)ccc1F	enzyme activity	inhibitor	–	0.1 µM	activity vs control	112%
Cc1sc(C(=O)NC2COC2)cc1-n1cc(NC(=O)Nc2c(F)cccc2Cl)cn1	enzyme activity	inhibitor	–	10 µM	remaining activity	113%
CNC(=O)c1cc(Oc2ccc(NC(=O)Nc3ccc(Cl)c(C(F)(F)F)c3)cc2)ccn1	enzyme activity	inhibitor	–	0.3 µM	inhibition	7%
CN1CC(Oc2cnc(C#N)cc2-c2ccn3nc(NC(=O)C4CC4)cc3c2)C1	enzyme activity	inhibitor	–	1 µM	inhibition	3%
